According to ChEMBL document CHEMBL5724801, “EUbOPEN Chemogenomics Library - Multiplex” (2024):
“And” between values parts separate entries of the source, which are not always exact repeats. Equal values may be shown once.

Test system: U2OS
Assay: Multiplex assay against U2OS
Assay type: toxicity, cell-based
Conditions: human
Method in brief: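 With compound added, live cells were imaged on a CQ1 microscope at 37°C and 5% CO2; staining with Hoechst33342, BioTracker Green Microtubule Cytoskeleton Dye, MitoTracker Red and Annexin V Alexa Fluor 680 had been done at seeding. The CellPathfinder machine-learning gating scheme split cells into Hoechst high-intensity objects or normal cells, normal cells into healthy, pyknosed or fragmented nuclei, and pyknosed cells into mitotic or apoptotic. The tubulin, mitochondrial-mass and membrane-permeability phenotypes are per cents of healthy-nucleus cells.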

[1] = 12 h, 1 µM, compound concentration 1 uM
[2] = 12 h, 10 µM, compound concentration 10 uM
[3] = 24 h, 1 µM, compound concentration 1 uM
[4] = 24 h, 10 µM, compound concentration 10 uM
[5] = 48 h, 1 µM, compound concentration 1 uM
[6] = 48 h, 10 µM, compound concentration 10 uM

Cc1cc(-c2ccc3c(c2)CC[C@H]3N2CC3(CCN(C(=O)Cc4cn5cc(C)sc5n4)CC3)C2)ncn1 [PF-5190457]
Population Apoptotic (%) [1]: 82% and 63%
Population Fragmented Nuclei (%) [1]: 24% and 21%
Population Healthy Nuclei (%) [1]: 65% and 66%
Population Hoechst High Intensity Objects (%) [1]: 1% and 0%
Population Membrane Permeable-Phenotype (%) [1]: 7% and 4%
Population Mitochondria Different-Phenotype (%) [1]: 3%
Population Mitotic Cells (%) [1]: 17% and 36%
Population Normal (%) [1]: 98% and 100%
Population Pyknosed Nuclei (%) [1]: 9% and 11%
Population Tubulin-Different-Phenotype (%) [1]: 4% and 3%
Total Cell Count [1]: 239 and 93
Population Apoptotic (%) [2]: 61% and 71%
Population Fragmented Nuclei (%) [2]: 18% and 14%
Population Healthy Nuclei (%) [2]: 66% and 74%
Population Hoechst High Intensity Objects (%) [2]: 2% and 1%
Population Membrane Permeable-Phenotype (%) [2]: 7% and 8%
Population Mitochondria Different-Phenotype (%) [2]: 5% and 10%
Population Mitotic Cells (%) [2]: 38% and 28%
Population Normal (%) [2]: 97% and 98%
Population Pyknosed Nuclei (%) [2]: 14% and 11%
Population Tubulin-Different-Phenotype (%) [2]: 5% and 6%
Total Cell Count [2]: 238 and 126
Population Apoptotic (%) [3]: 69% and 33%
Population Fragmented Nuclei (%) [3]: 25% and 21%
Population Healthy Nuclei (%) [3]: 66% and 76%
Population Hoechst High Intensity Objects (%) [3]: 1% and 0%
Population Membrane Permeable-Phenotype (%) [3]: 8% and 6%
Population Mitochondria Different-Phenotype (%) [3]: 3% and 1%
Population Mitotic Cells (%) [3]: 30% and 66%
Population Normal (%) [3]: 98% and 99%
Population Pyknosed Nuclei (%) [3]: 8% and 2%
Population Tubulin-Different-Phenotype (%) [3]: 5% and 2%
Total Cell Count [3]: 282 and 126
Population Apoptotic (%) [4]: 67% and 84%
Population Fragmented Nuclei (%) [4]: 18%
Population Healthy Nuclei (%) [4]: 72% and 69%
Population Hoechst High Intensity Objects (%) [4]: 2% and 1%
Population Membrane Permeable-Phenotype (%) [4]: 3% and 11%
Population Mitochondria Different-Phenotype (%) [4]: 0% and 8%
Population Mitotic Cells (%) [4]: 32% and 15%
Population Normal (%) [4]: 97% and 98%
Population Pyknosed Nuclei (%) [4]: 9% and 12%
Population Tubulin-Different-Phenotype (%) [4]: 1% and 4%
Total Cell Count [4]: 295 and 154
Population Apoptotic (%) [5]: 84% and 66%
Population Fragmented Nuclei (%) [5]: 20% and 16%
Population Healthy Nuclei (%) [5]: 71% and 78%
Population Hoechst High Intensity Objects (%) [5]: 0% and 2%
Population Membrane Permeable-Phenotype (%) [5]: 7% and 4%
Population Mitochondria Different-Phenotype (%) [5]: 4% and 2%
Population Mitotic Cells (%) [5]: 15% and 33%
Population Normal (%) [5]: 99% and 97%
Population Pyknosed Nuclei (%) [5]: 8% and 5%
Population Tubulin-Different-Phenotype (%) [5]: 4% and 2%
Total Cell Count [5]: 402 and 184
Population Apoptotic (%) [6]: 74% and 76%
Population Fragmented Nuclei (%) [6]: 16% and 18%
Population Healthy Nuclei (%) [6]: 71%
Population Hoechst High Intensity Objects (%) [6]: 3%
Population Membrane Permeable-Phenotype (%) [6]: 5% and 11%
Population Mitochondria Different-Phenotype (%) [6]: 2% and 6%
Population Mitotic Cells (%) [6]: 25% and 23%
Population Normal (%) [6]: 96%
Population Pyknosed Nuclei (%) [6]: 12% and 10%
Population Tubulin-Different-Phenotype (%) [6]: 3% and 4%
Total Cell Count [6]: 389 and 217

CN(C)CCOc1ccc(/C(=C(/CCCO)c2ccccc2)c2ccc(O)cc2)cc1
Population Apoptotic (%) [1]: 43.75% and 21.88%
Population Fragmented Nuclei (%) [1]: 1.53% and 1.8%
Population Healthy Nuclei (%) [1]: 90.31% and 79.04%
Population Hoechst High Intensity Objects (%) [1]: 0%
Population Membrane Permeable-Phenotype (%) [1]: 2.26% and 4.55%
Population Mitotic Cells (%) [1]: 56.25% and 78.12%
Population Normal (%) [1]: 100%
Population Pyknosed Nuclei (%) [1]: 8.16% and 19.16%
Population Tubulin-Different-Phenotype (%) [1]: 2.54% and 2.27%
Total Cell Count [1]: 392 and 167
Population Apoptotic (%) [2]: 30.43% and 23.08%
Population Fragmented Nuclei (%) [2]: 2.02% and 2.16%
Population Healthy Nuclei (%) [2]: 71.39% and 69.78%
Population Hoechst High Intensity Objects (%) [2]: 0%
Population Membrane Permeable-Phenotype (%) [2]: 13.77% and 36.08%
Population Mitotic Cells (%) [2]: 69.57% and 76.92%
Population Normal (%) [2]: 100%
Population Pyknosed Nuclei (%) [2]: 26.59% and 28.06%
Population Tubulin-Different-Phenotype (%) [2]: 60.73% and 38.14%
Total Cell Count [2]: 346 and 139
Population Apoptotic (%) [3]: 35.85% and 30.56%
Population Fragmented Nuclei (%) [3]: 0.75% and 3.24%
Population Healthy Nuclei (%) [3]: 89.35% and 80.09%
Population Hoechst High Intensity Objects (%) [3]: 0%
Population Membrane Permeable-Phenotype (%) [3]: 0.63% and 4.05%
Population Mitotic Cells (%) [3]: 64.15% and 69.44%
Population Normal (%) [3]: 100%
Population Pyknosed Nuclei (%) [3]: 9.91% and 16.67%
Population Tubulin-Different-Phenotype (%) [3]: 1.67% and 1.16%
Total Cell Count [3]: 535 and 216
Population Apoptotic (%) [4]: 44.63% and 34.25%
Population Fragmented Nuclei (%) [4]: 2.92% and 1.89%
Population Healthy Nuclei (%) [4]: 67.64% and 52.2%
Population Hoechst High Intensity Objects (%) [4]: 0%
Population Membrane Permeable-Phenotype (%) [4]: 12.23% and 26.51%
Population Mitotic Cells (%) [4]: 55.37% and 65.75%
Population Normal (%) [4]: 100%
Population Pyknosed Nuclei (%) [4]: 29.44% and 45.91%
Population Tubulin-Different-Phenotype (%) [4]: 51.08% and 46.99%
Total Cell Count [4]: 411 and 159
Population Apoptotic (%) [5]: 42.71% and 56.25%
Population Fragmented Nuclei (%) [5]: 2% and 2.61%
Population Healthy Nuclei (%) [5]: 87.88% and 81.7%
Population Hoechst High Intensity Objects (%) [5]: 0.11% and 0%
Population Membrane Permeable-Phenotype (%) [5]: 1.2% and 2%
Population Mitotic Cells (%) [5]: 57.29% and 43.75%
Population Normal (%) [5]: 99.89% and 100%
Population Pyknosed Nuclei (%) [5]: 10.12% and 15.69%
Population Tubulin-Different-Phenotype (%) [5]: 2.28% and 1.6%
Population Apoptotic (%) [6]: 54.89% and 66.67%
Population Fragmented Nuclei (%) [6]: 4.64% and 2.86%
Population Healthy Nuclei (%) [6]: 74.08% and 49.14%
Population Hoechst High Intensity Objects (%) [6]: 0%
Population Mitotic Cells (%) [6]: 45.11% and 33.33%
Population Normal (%) [6]: 100%
Population Pyknosed Nuclei (%) [6]: 21.28% and 48%
Population Tubulin-Different-Phenotype (%) [6]: 26.13% and 55.81%

O=C(NCCO)c1cccc(-c2cc(Nc3ccc(OC(F)(F)F)cc3)ncn2)c1
Population Apoptotic (%) [1]: 64% and 84%
Population Fragmented Nuclei (%) [1]: 13% and 15%
Population Healthy Nuclei (%) [1]: 72% and 73%
Population Hoechst High Intensity Objects (%) [1]: 1%
Population Membrane Permeable-Phenotype (%) [1]: 3% and 4%
Population Mitochondria Different-Phenotype (%) [1]: 3%
Population Mitotic Cells (%) [1]: 35% and 15%
Population Normal (%) [1]: 98%
Population Pyknosed Nuclei (%) [1]: 13% and 10%
Population Tubulin-Different-Phenotype (%) [1]: 1% and 4%
Total Cell Count [1]: 213 and 128
Population Apoptotic (%) [2]: 84% and 100%
Population Fragmented Nuclei (%) [2]: 21% and 20%
Population Healthy Nuclei (%) [2]: 66% and 68%
Population Hoechst High Intensity Objects (%) [2]: 4% and 2%
Population Membrane Permeable-Phenotype (%) [2]: 9%
Population Mitochondria Different-Phenotype (%) [2]: 7% and 15%
Population Mitotic Cells (%) [2]: 15% and 0%
Population Normal (%) [2]: 95% and 97%
Population Pyknosed Nuclei (%) [2]: 12%
Population Tubulin-Different-Phenotype (%) [2]: 6% and 3%
Population Apoptotic (%) [3]: 70% and 86%
Population Fragmented Nuclei (%) [3]: 16% and 20%
Population Healthy Nuclei (%) [3]: 73% and 69%
Population Hoechst High Intensity Objects (%) [3]: 1%
Population Membrane Permeable-Phenotype (%) [3]: 3% and 7%
Population Mitochondria Different-Phenotype (%) [3]: 3% and 5%
Population Mitotic Cells (%) [3]: 29% and 13%
Population Normal (%) [3]: 98%
Population Pyknosed Nuclei (%) [3]: 9%
Population Tubulin-Different-Phenotype (%) [3]: 2% and 4%
Total Cell Count [3]: 256 and 156
Population Apoptotic (%) [4]: 82% and 100%
Population Fragmented Nuclei (%) [4]: 22% and 15%
Population Healthy Nuclei (%) [4]: 64% and 78%
Population Hoechst High Intensity Objects (%) [4]: 4% and 1%
Population Membrane Permeable-Phenotype (%) [4]: 6% and 12%
Population Mitochondria Different-Phenotype (%) [4]: 3% and 13%
Population Mitotic Cells (%) [4]: 17% and 0%
Population Normal (%) [4]: 95% and 98%
Population Pyknosed Nuclei (%) [4]: 12% and 5%
Population Tubulin-Different-Phenotype (%) [4]: 1% and 4%
Population Apoptotic (%) [5]: 88% and 96%
Population Fragmented Nuclei (%) [5]: 15% and 20%
Population Healthy Nuclei (%) [5]: 75% and 65%
Population Hoechst High Intensity Objects (%) [5]: 2%
Population Membrane Permeable-Phenotype (%) [5]: 6% and 9%
Population Mitochondria Different-Phenotype (%) [5]: 3% and 4%
Population Mitotic Cells (%) [5]: 11% and 3%
Population Normal (%) [5]: 97%
Population Pyknosed Nuclei (%) [5]: 8% and 14%
Population Tubulin-Different-Phenotype (%) [5]: 4% and 6%
Total Cell Count [5]: 417 and 206
Population Apoptotic (%) [6]: 92% and 91%
Population Fragmented Nuclei (%) [6]: 18% and 26%
Population Healthy Nuclei (%) [6]: 72% and 64%
Population Hoechst High Intensity Objects (%) [6]: 3% and 2%
Population Membrane Permeable-Phenotype (%) [6]: 8% and 5%
Population Mitochondria Different-Phenotype (%) [6]: 3% and 7%
Population Mitotic Cells (%) [6]: 7% and 8%
Population Normal (%) [6]: 96% and 97%
Population Pyknosed Nuclei (%) [6]: 9% and 8%
Population Tubulin-Different-Phenotype (%) [6]: 6% and 1%
